{"data": "Results from different studies", "target": "5'-AMP-activated protein kinase catalytic subunit alpha-1 (PRKAA1, Homo sapiens, UniProt Q13131)", "technique": "competition with immobilised ligand", "note": "Lines come from different studies, so protocols differ."}
{"SMILES": "COc1cnc(Nc2cccc(S(N)(=O)=O)c2)nc1N1CCN(c2ccccc2)C(=O)C1", "test": "binding", "conditions": "1 µM", "remaining binding": "100%"}
{"SMILES": "F[C@@H]1CCN(c2nccc(-c3cnn4ncccc34)n2)C1", "test": "binding", "conditions": "1 µM", "remaining binding": "85%"}
{"SMILES": "CC(C)CC(=O)N1CCc2nc(-c3ccc(Br)cc3)nc(N(C)Cc3ccccc3)c2C1", "test": "cell-free assay", "conditions": "0.1 µM", "remaining binding": "100%"}
{"SMILES": "O=C(NCC1CCOCC1)c1n[nH]cc1NC(=O)c1c(F)cccc1F", "test": "binding", "conditions": "1 µM", "remaining binding": "93%"}
{"SMILES": "O=S(=O)(NC1CCC(c2cc(F)ccc2F)(S(=O)(=O)c2ccc(Cl)cc2)CC1)C(F)(F)F (stereo not drawn)", "test": "cell-free assay", "conditions": "1 µM", "remaining binding": "100%"}
{"SMILES": "COc1ccnn2ncc(-c3ccnc(N(C)C)n3)c12", "test": "binding", "conditions": "1 µM", "remaining binding": "97%"}
{"SMILES": "O=C(c1ccc(Nc2nccc(-c3cc4ccccc4s3)n2)cc1)N1CCC(N2CCCC2)CC1", "test": "binding", "conditions": "1 µM", "remaining binding": "36%"}
{"SMILES": "Nc1ncc2c(n1)-c1c([nH]c3ccc(C#CC4CC4)cc13)CCCC2", "test": "binding", "conditions": "1 µM", "remaining binding": "97%"}
{"SMILES": "Cc1cnn2ncc(-c3ccnc(N(C)C)n3)c2c1", "test": "binding", "conditions": "1 µM", "remaining binding": "93%"}
{"SMILES": "CN(C)C(=O)Cn1cc(-c2nc(C3(c4ccc(-c5cnc(N)nc5)cc4)CC3)no2)cn1", "test": "cell-free assay", "conditions": "1 µM", "remaining binding": "98%"}
{"SMILES": "FC(F)(F)Oc1cccc(-c2cnc3ccc(-c4ccncc4)nn23)c1", "test": "cell-free assay", "conditions": "5 µM", "remaining binding": "96%"}
{"SMILES": "O=C(NCCCN1CCOCC1)c1ccc(Nc2ncc(Cl)c(-c3ccc(Cl)s3)n2)cc1", "test": "binding", "conditions": "1 µM", "remaining binding": "15%"}
{"SMILES": "C[C@H]1CCN(c2nccc(-c3cnn4ncccc34)n2)C1", "test": "binding", "conditions": "1 µM", "remaining binding": "93%"}
{"SMILES": "O=C(NC[C@@H]1[C@H]2CN(C(=O)OCc3cc(C(F)(F)F)cc(C(F)(F)F)c3)C[C@@H]12)c1ccc2[nH]nnc2c1", "test": "cell-free assay", "conditions": "1 µM", "remaining binding": "100%"}
{"SMILES": "c1cncc(-c2cccc(Nc3nccc(NC4CCCCC4)n3)c2)c1", "test": "binding", "conditions": "10 µM", "remaining binding": "15%"}
{"SMILES": "CNC(=O)[C@@H]1CC[C@@H](n2c(-c3ccc4cnccc4c3)nc3ccc(C(=O)NCc4cccc(C(N)=O)c4)cc32)C1", "test": "binding", "conditions": "1 µM", "remaining binding": "84%"}
{"SMILES": "N[C@@H]1CCN(c2nccc(-c3cnn4ncccc34)n2)C1", "test": "binding", "conditions": "1 µM", "remaining binding": "95%"}
{"SMILES": "Cc1c(NC(=O)c2cc(C(N)=O)nc3cc(F)ccc23)c(C(F)(F)F)nn1Cc1ccc(C(C)(C)C)cc1", "test": "cell-free assay", "conditions": "1 µM", "remaining binding": "100%"}
{"SMILES": "CN(C)c1nccc(-c2cnc3ncccn23)n1", "test": "binding", "conditions": "1 µM", "remaining binding": "100%"}
{"SMILES": "CS(=O)(=O)NCC[C@H](NC(=O)c1cncc2c1cnn2-c1ccc(F)cc1)c1ccnc(S(C)(=O)=O)c1", "test": "cell-free assay", "conditions": "1 µM", "remaining binding": "100%"}
{"SMILES": "Cc1cnc(Nc2ccc(C(=O)N3CCC(N4CCCC4)CC3)cc2)nc1-c1cc2ccccc2s1", "test": "binding", "conditions": "1 µM", "remaining binding": "7.9%"}
